Assay outcomes from PubChem.
PHOSPHO1 block: PHOSPHO1 (human) inhibition; Q8TCT1; recombinant PHOSPHO1, absorbance phosphatase assay; inhibition, % at 13.3 µM; 290,000 compounds, 1.1% hits; in the data active = inhibition above about 60%
KCNK9 inh: blocks the human KCNK9 two-pore domain potassium channel; Q9NPC2; 310,000 compounds, 1.2% hits; B-score at 10 µM; HEK293 KCNK9, FluxOR thallium flux fluorescence; stronger effect = lower value;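 active = ratio B-score over 3 SD below the library mean, with starting fluorescence within 5 SD of its mean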;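 also: negative B-score means less thallium flux so channel inhibition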
hERG protect: hERG (human) protection from proarrhythmic block; Q12809; 310,000 compounds, 0.51% hits; CHO-hERG, FluxOR thallium flux, dofetilide IC70 present; activation (rescue from dofetilide block), less the hit threshold, % at 10 µM;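 active = activation above the mean of controls blocked by dofetilide plus 5 SD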;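 also: thallium influx through hERG after potassium depolarization seen as dye fluorescence rise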
Target sequence (Q12809 whole entry, looked up): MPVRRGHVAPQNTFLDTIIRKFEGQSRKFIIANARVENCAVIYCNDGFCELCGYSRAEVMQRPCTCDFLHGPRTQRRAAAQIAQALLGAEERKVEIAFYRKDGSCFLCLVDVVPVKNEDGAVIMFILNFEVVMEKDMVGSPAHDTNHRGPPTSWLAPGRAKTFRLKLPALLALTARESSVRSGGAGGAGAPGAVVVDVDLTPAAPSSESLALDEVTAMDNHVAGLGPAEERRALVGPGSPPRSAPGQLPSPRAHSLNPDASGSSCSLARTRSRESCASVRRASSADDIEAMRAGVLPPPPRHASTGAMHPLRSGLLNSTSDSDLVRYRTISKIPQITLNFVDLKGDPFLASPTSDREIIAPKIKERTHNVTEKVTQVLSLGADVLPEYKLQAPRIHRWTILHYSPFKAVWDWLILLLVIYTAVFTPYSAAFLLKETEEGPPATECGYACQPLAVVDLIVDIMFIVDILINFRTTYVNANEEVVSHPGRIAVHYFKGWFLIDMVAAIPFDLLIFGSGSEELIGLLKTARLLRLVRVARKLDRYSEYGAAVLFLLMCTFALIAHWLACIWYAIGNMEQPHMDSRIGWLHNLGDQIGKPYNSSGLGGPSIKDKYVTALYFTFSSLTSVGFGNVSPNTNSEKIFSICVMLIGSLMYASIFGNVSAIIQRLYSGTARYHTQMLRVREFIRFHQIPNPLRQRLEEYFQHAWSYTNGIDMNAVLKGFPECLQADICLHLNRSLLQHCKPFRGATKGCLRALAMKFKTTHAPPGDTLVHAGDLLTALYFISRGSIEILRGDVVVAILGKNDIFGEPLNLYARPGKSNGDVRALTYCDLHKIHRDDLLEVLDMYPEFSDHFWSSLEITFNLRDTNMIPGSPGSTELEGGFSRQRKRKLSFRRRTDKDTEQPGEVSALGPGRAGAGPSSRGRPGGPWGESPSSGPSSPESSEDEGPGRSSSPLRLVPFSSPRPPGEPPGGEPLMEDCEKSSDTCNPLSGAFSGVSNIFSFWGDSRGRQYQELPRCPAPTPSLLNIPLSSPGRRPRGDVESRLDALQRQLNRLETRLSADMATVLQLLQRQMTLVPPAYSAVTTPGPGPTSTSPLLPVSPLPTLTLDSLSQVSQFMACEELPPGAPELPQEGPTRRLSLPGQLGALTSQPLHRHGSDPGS
KCNK3 block: human KCNK3 channel inhibition, primary screen. AID 602410. 340,000 compounds, 0.84% hits. B-score at 10 µM. CHO-KCNK3 thallium flux, FluxOR fluorescence; stronger effect = lower value. O14649;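 active = B-score under library mean minus 4 SD, starting fluorescence ratio at most library mean plus 5 SD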;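 also: more negative B-score means stronger inhibition of thallium flux through KCNK3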
KCNQ1 act: potentiators or activators of human KCNQ1 potassium channel. P51787. CHO-K1 KCNQ1, thallium flux FluxOR fluorescence; stronger effect = higher value. B-score at 10 µM. 310,000 compounds, 0.35% hits;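 active = fluorescence ratio B-score, a plate-corrected score, at least three library SD, with initial intensity B-score within 5 SD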
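Material: CHO-K1 cells stably expressing KCNQ1. Medium: assay buffer for compound exposure, DMSO matched across wells. Reagent: K+/Tl+ depolarizing stimulus. Compound dosing: single-concentration screen. Times: 37 °C overnight plating, 90-min dark dye load, 20-min compound pretreatment. Technique: FluxOR Tl+ flux fluorescence.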
KCNQ1 inh: human KCNQ1 channel inhibition. P51787. CHO-K1 KCNQ1, FluxOR thallium flux fluorescence; stronger effect = higher value. B-score at 10 µM. 310,000 compounds, 1.3% hits;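 active = compounds whose thallium flux B-score, printed positive for inhibition, exceeds three library SD while starting fluorescence stays within three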;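 also: channel opened by potassium depolarization with thallium stimulus after 20 min compound exposure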
KCNK9 block conf: human KCNK9 inhibitor confirmation. shares compounds with KCNK9 inh. HEK293 KCNK9 cells, FluxOR thallium flux fluorescence. inhibition, % at 10 µM. 4,900 compounds, 43% hits. AID 492992;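 active = thallium signal inhibited by more than 5 SD of the compound-free buffer control wells, on both duplicate plates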;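 also: 0% = assay buffer control wells without compound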
Kir21 sel: selectivity of KCNK9 modulators against mouse Kir2.1 | Kir2.1 cells, FluxOR thallium flux fluorescence | shares compounds with KCNK9 inh | inhibition, % at 10 µM | 4,900 compounds, 4% hits;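 active = thallium signal drop more than 5 SD beyond the mean of the no-compound control wells, seen in both duplicate plates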;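 also: signal is fluorescence rise after thallium addition divided by baseline fluorescence; plate controls were assay buffer only for no effect and full block by chlorpromazine control for full effect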
HEK293 Tl ctr: second check of KCNK9 modulator effects in non-induced HEK293 cells. FluxOR thallium flux. inhibition, % at 10 µM. shares compounds with KCNK9 inh. AID 492997. 4,900 compounds, 40% hits;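 active = thallium signal drop beyond 5 SD of the untreated control mean, on both duplicate plates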;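 also: plate controls were buffer only IC0 wells for no effect and SID17386958 at its maximal inhibitory level for full effect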
KCNK3 confirm: confirmation of human KCNK3 two-pore domain potassium channel inhibitors | ratio percent of control, % at 10 µM | CHO-KCNK3 thallium flux, FluxOR fluorescence; 0% buffer, 100% carvedilol maximal block | shares compounds with KCNK3 block | 2,400 compounds, 99% hits;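 active = ratio percent of control, averaged over triplicates, above buffer control mean plus 5 SD, cut at about 64% in these data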;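 also: ratio is the fluorescence rise from min to max over baseline after thallium stimulus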
KCNK3 uninduced: counter-screen for KCNK3 inhibitors: effect in non-induced cells. non-induced KCNK3 parental cells, FluxOR thallium flux; stronger effect = lower value. AID 651747. thallium flux ratio (lower = more inhibition) at 10 µM. shares compounds with KCNK3 block. 2,400 compounds, 40% hits;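 active = thallium flux ratio, averaged over three wells, more than 5 SD below the buffer control mean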;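 also: host cells are CHO cells without KCNK3 induction; ratio is peak minus trough fluorescence over baseline then normalized to buffer controls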
Numbers without * were called inactive; i = inactive; x = not tested or not shown; ! = not active in a repeat. Compounds with a hit are over-represented: about 4% of the library has one in this group of screens.

SMILES | PHOSPHO1 block | KCNK9 inh | hERG protect | KCNK3 block | KCNQ1 act | KCNQ1 inh | KCNK3 confirm | KCNK3 uninduced | others
Cc1c(Cl)cccc1NC(=O)CNC(=O)c1ccc(F)cc1 | -12 | i | -13 | i | i | i | x | x
COCCn1c(SCCOc2ccccc2)nc2ccccc2c1=O | 24 | -11* | -11 | -9* | i | i | 114* | 0.14* | KCNK9 block conf=38%*;Kir21 sel=i;HEK293 Tl ctr=46%*
Cc1ccc(Nc2nc(CSc3nnnn3-c3ccccc3)cs2)cc1 | -12 | -11* | -4 | i | i | i | 100* | i | KCNK9 block conf=47%*;Kir21 sel=i;HEK293 Tl ctr=35%*
O=C(Nc1ccc2c(c1)OCCO2)c1cc2sccc2n1Cc1ccc(F)cc1 | 30 | -12* | -10 | -11* | i | i | 120* | 0.12* | KCNK9 block conf=46%*;Kir21 sel=i;HEK293 Tl ctr=30%*
O=C(c1ccc(F)cc1)N1CCN(C2CCC(c3ccccc3)CC2)CC1 (configuration not stated) | 19 | i | -11 | i | i | i | x | x
CC(=O)c1cccc(NC(=O)c2ccc(Br)o2)c1 | -10 | i | -9 | i | i | i | x | x
CC(C)C[C@H](NC(=O)c1nc[nH]c1C(=O)NCC(=O)OCc1ccccc1)C(=O)OCc1ccccc1 | -2 | i | -23 | i | i | i | x | x | KCNK9 block conf=i;Kir21 sel=i;HEK293 Tl ctr=i
CS(=O)(=O)c1sc2nc(-c3cccs3)cc(-c3ccccc3)c2c1N | 11 | i | -17 | i | i | i | x | x
O=C(COC(=O)c1cccs1)c1ccc2ccccc2c1 | -6 | -18* | -15 | -13* | i | i | 101* | i | KCNK9 block conf=56%*;Kir21 sel=i;HEK293 Tl ctr=30%*
CC1=NOC(=O)/C1=C\c1ccc(-c2cc(Cl)ccc2Cl)o1 | 11 | i | -3 | i | i | i | x | x | KCNK9 block conf=i;Kir21 sel=i;HEK293 Tl ctr=i
CC(C)(C)c1cc(C(=O)NNc2cccc(Cl)c2)n(Cc2ccccc2)n1 | 6 | -15* | -11 | -12* | i | 10* | 123* | i | KCNK9 block conf=64%*;Kir21 sel=i;HEK293 Tl ctr=48%*
CC1CCC(C(C)C)C(OC(=O)Cn2c(-c3ccc(Br)cc3)[n+](C)c3ccccc32)C1 (configuration not stated) | 19 | -13*! | -31 | -16* | i | 10* | 132* | i | KCNK9 block conf=66%*;Kir21 sel=82%*;HEK293 Tl ctr=i
COc1ccccc1NS(=O)(=O)c1cc(NC(=O)Nc2ccccc2)ccc1N1CCCCC1 | -30 | x | x | i | x | x | x | x
COc1c(Cl)cc(Cl)cc1/C=C/C(=O)c1ccc(NC(=O)c2cccs2)cc1 | -24 | i | -13 | -10* | i | i | 107* | i
COc1ccccc1CN1C[C@@H]2C[C@@H](c3ccccc3C)N3CCC[C@@]23C1=O | 50 | i | -8 | i | i | i | x | x | KCNK9 block conf=i;Kir21 sel=i;HEK293 Tl ctr=i
O=C(NCc1ccc(-c2nc3ccccc3s2)cc1)c1ccco1 | -3 | i | -7 | i | i | i | x | x
CCOC(=O)C1CCN(C(=O)COc2cc(C)c(Br)cc2C)CC1 | 7 | i | -8 | -11* | i | i | 78* | i | KCNK9 block conf=i;Kir21 sel=i;HEK293 Tl ctr=i
CN(C)Cc1c(O)ccc2[nH]cnc12 | -32 | i | -1 | -10* | i | i | 80* | i
CSc1nc2ccc(NS(=O)(=O)c3ccc(Br)s3)cc2s1 | 12 | -8.3* | -19 | -11* | i | 6* | 127* | 0.13* | KCNK9 block conf=35%*;Kir21 sel=i;HEK293 Tl ctr=i
O=C(O)c1ccccc1C(=O)Nc1ccc(Oc2ccc3ccccc3c2)cc1 | 48 | i | -2 | i | i | i | x | x | KCNK9 block conf=i;Kir21 sel=i;HEK293 Tl ctr=i
N#C/C(=C/c1ccc(Sc2nc3ccccc3[nH]2)o1)c1cccc(F)c1 | 53 | i | -15 | -9.8* | i | 13* | 122* | i | KCNK9 block conf=i;Kir21 sel=i;HEK293 Tl ctr=i
COc1ccccc1N1CCN(C(=O)COc2ccc(S(=O)(=O)NC(C)C)cc2)CC1 | 8 | i | -9 | i | i | i | x | x
COc1ccc(C(O)P(=O)(OC(C)C)c2ccc(N(C)C)cc2)c(OC)c1 (configuration not stated) | 16 | i | 0 | i | i | i | x | x
Clc1nc(-c2ccccc2)cc(-c2ccc(Br)cc2)n1 | x | -12* | -16 | -9.8* | i | 6* | 103* | i | KCNK9 block conf=55%*;Kir21 sel=i;HEK293 Tl ctr=51%*
CC1CCC(C(C)C)C(OC(=O)COC(=O)c2cccn2C)C1 (configuration not stated) | 12 | -13* | -21 | -8.8* | i | i | 108* | i | KCNK9 block conf=59%*;Kir21 sel=i;HEK293 Tl ctr=27%*
SMILES | PHOSPHO1 block | KCNK9 inh | hERG protect | KCNK3 block | KCNQ1 act | KCNQ1 inh | KCNK3 confirm | KCNK3 uninduced | others
COc1ccc(C(=O)Nc2ccc(OC)c([N+](=O)[O-])c2)cc1Br | 37 | i | 2 | i | i | i | x | x
Cc1nc(N)c(C#N)c(-c2ccc3c(c2)OCO3)c1C | 30 | i | -3 | i | i | i | x | x
Cc1ccc(NC(=O)c2cc3ccccc3oc2=N)cc1 | x | i | -5 | i | i | i | x | x
O=C(OCc1ccc(Cl)cc1)c1ccccc1C(=O)c1ccccc1 | 35 | -12* | -9 | i | i | i | x | x | KCNK9 block conf=52%*;Kir21 sel=34%*;HEK293 Tl ctr=49%*
CCN1c2ccccc2-c2nc3ccccc3n2C1c1cccs1 (configuration not stated) | -21 | -9.3* | -7 | i | i | i | x | x | KCNK9 block conf=59%*;Kir21 sel=i;HEK293 Tl ctr=62%*
O=C1CCSc2ccc(Cl)cc2N1Cc1ccccc1 | 18 | i | -5 | i | i | i | x | x
N#CCC(=O)Nc1ccc(C(=O)NNC(=O)CCN2CCN(c3ccccc3)CC2)cc1 | x | x | x | i | x | x | x | x
CC1(C)N=C(N)NC(Nc2ccc(Br)cc2)=N1 | -18 | i | -6 | i | i | i | x | x
COc1ccccc1NC(=O)C(C)OC(=O)CCSc1ccc(F)cc1 (configuration not stated) | x | -16* | -9 | i | i | i | 120* | i | KCNK9 block conf=62%*;Kir21 sel=i;HEK293 Tl ctr=30%*
Cc1nn(Cc2ccc(C(=O)Nc3nc4c(C)cccc4s3)o2)c(C)c1Br | 23 | -14* | -2 | -9.9* | i | i | 88* | i | KCNK9 block conf=44%*;Kir21 sel=i;HEK293 Tl ctr=i
O=C(O)[C@@H]1CCCN1S(=O)(=O)c1cccc(S(=O)(=O)N2CCC[C@H]2C(=O)O)c1 | -13 | i | -4 | i | i | i | x | x
CC(C)n1cc(-c2ccc(Cl)cc2)cc(C#N)c1=O | 16 | i | 0 | -10* | i | i | 107* | i
O=C(c1ccco1)n1nc(-c2ccccc2)nc1NCc1ccco1 | -21 | i | -11 | i | i | i | x | x
